Results from ChEMBL document CHEMBL4480404, “Discovery of Lipophilic Bisphosphonates That Target Bacterial Cell Wall and Quinone Biosynthesis” (J Med Chem, 2019).
Converted amounts (≈) assume the structure as drawn. The source made the active and inactive calls. The rule behind the calls is not given here.

Tests used:
[1] = Lipophilicity, log D of the compound at pH 7.4; type: physicochemical; settings: buffer
Candida albicans = assay: microbe, parasite or virus in culture; type: functional; settings: CAI-4, 12 h, read-out: ED50 (the source's name)
[2] = Inhibition of Escherichia coli OPPS using IPP as substrate
[3] = Growth inhibition of HEK293 cells after 24 hrs by MTT assay; type: cell-based; settings: human, read-out: ED50
How it was run: (§1)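 HEK293 cells in DMEM (4.5 g/L glucose) with 10% FBS and 1% penicillin-streptomycin, seeded at 10⁵ cells/mL. Inhibitor from 10 mM stock diluted threefold across 10 wells; 37 °C for 24 or 96 h.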

[4] = Binding affinity to Staphylococcus aureus HepPPS
Staphylococcus aureus = assay: Antibacterial activity against Staphylococcus aureus Newman after 12 hrs; type: functional; settings: read-out: ED50 (the source's name)
How it was run: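 Log-phase S. aureus culture in tryptic soy broth (OD600 ~0.3, then diluted 500-fold). Inhibitors two-fold serially diluted across 12 wells from a 100 µM–1 mM start; 37 °C, 200 rpm, 12 h; OD600 read for growth inhibition.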

Bacillus subtilis [5] = assay: Antibacterial activity against Bacillus subtilis (Ehrenberg) Cohn ATCC 6051 after 12 hrs; type: functional; settings: (Ehrenberg) Cohn ATCC 6051, 12 h, read-out: ED50 (the source's name)
How it was run: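 Log-phase LB culture (grown to OD600 ~0.3, then diluted 500-fold) exposed to two-fold serial dilutions of inhibitor starting at 100 µM–1 mM across 12 wells; 37 °C, 200 rpm shaking, 12 h. OD600 read and ED50 fitted; duplicate or triplicate.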

[6] = test system: Mycolicibacterium smegmatis; assay: Antibacterial activity against Mycobacterium smegmatis MC2 155 ATCC 700084 after 48 hrs; type: functional; settings: MC2 155 ATCC 700084, 48 h, read-out: ED50 (the source's name)
How it was run: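 Culture grown 36–48 h, diluted 1000-fold in Middlebrook 7H9 with 10% ADC, 0.5% glycerol, 0.05% Tween 80; inhibitors started at 100 µM–1 mM, threefold serial dilution across 10 wells; 37 °C, 200 rpm, 48 h; OD600 read-out.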

Bacillus anthracis = assay: Antibacterial activity against Bacillus anthracis Sterne after 12 hrs; type: functional; settings: read-out: ED50 (the source's name)
Bacillus subtilis [7] = assay: Antibacterial activity against Bacillus subtilis (Ehrenberg) Cohn ATCC 6051 assessed as growth inhibition in presence of HMBPP after 12 hrs; type: functional, organism-based; settings: (Ehrenberg) Cohn ATCC 6051, 12 h
How it was run: (§2)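 Rescue format: log-phase B. subtilis in LB with rescue agent(s) at 50 µM each, alone or as pairwise combinations of UP, MK-4, FPP or HMBPP. Inhibitor diluted threefold across 12 wells from a 100 µM–1 mM start; 37 °C, 200 rpm, 12 h. Growth inhibition read as OD600; ED50-based fold-rescue; duplicate.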

Bacillus subtilis [8] = assay: Antibacterial activity against Bacillus subtilis (Ehrenberg) Cohn ATCC 6051 assessed as growth inhibition in presence of FPP after 12 hrs; type: functional, organism-based; settings: (Ehrenberg) Cohn ATCC 6051, 12 h; how it was run: as §2
Bacillus subtilis [9] = assay: Antibacterial activity against Bacillus subtilis (Ehrenberg) Cohn ATCC 6051 assessed as growth inhibition in presence of FPP and UP after 12 hrs; type: functional, organism-based; settings: (Ehrenberg) Cohn ATCC 6051, 12 h; how it was run: as §2
Bacillus subtilis [10] = assay: Antibacterial activity against Bacillus subtilis (Ehrenberg) Cohn ATCC 6051 assessed as growth inhibition in presence of HMBPP and MK4 after 12 hrs; type: functional, organism-based; settings: (Ehrenberg) Cohn ATCC 6051, 12 h; how it was run: as §2
Clostridioides difficile [11] = assay: Antibacterial activity against Clostridioides difficile ATCC 43255 after 48 hrs; type: functional; settings: ATCC 43255, 48 h
How it was run: (§3)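 Grown anaerobically 48 h at 37 °C on brain heart infusion agar supplemented with yeast extract, L-cysteine, vitamin K1 and hemin. Inoculum set to a 0.5 McFarland standard, then diluted in supplemented BHI broth to ~5 × 10^5 CFU/mL. Broth dilution over 64–0.5 μM, incubated anaerobically 48 h at 37 °C. MIC read visually as lowest concentration inhibiting growth.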

Clostridioides difficile [12] = assay: Antibacterial activity against Clostridioides difficile ATCC 1870 after 48 hrs; type: functional; settings: ATCC 1870, 48 h; how it was run: as §3
Bacillus subtilis [13] = assay: Antibacterial activity against Bacillus subtilis (Ehrenberg) Cohn ATCC 6051 in absence of fetal bovine serum after 12 hrs; type: functional; settings: (Ehrenberg) Cohn ATCC 6051, 12 h, read-out: ED50 (the source's name)
How it was run: (§4)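 Log-phase B. subtilis diluted 500-fold into LB containing 0%, 4% or 10% fetal bovine serum. Inhibitor threefold serially diluted across 12 wells from a 100 µM–1 mM start; incubated 12 h at 37 °C with 200 rpm shaking; growth inhibition by OD600.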

Bacillus subtilis [14] = assay: Antibacterial activity against Bacillus subtilis (Ehrenberg) Cohn ATCC 6051 in presence of 10% fetal bovine serum after 12 hrs; type: functional; settings: (Ehrenberg) Cohn ATCC 6051, 12 h, read-out: ED50 (the source's name); how it was run: as §4
[15] = Growth inhibition of HEK293 cells after 96 hrs by MTT assay; type: cell-based; settings: human, read-out: ED50; how it was run: as §1
[16] = target: T1, Farnesyl pyrophosphate synthase (Homo sapiens, UniProt P14324); assay: Inhibition of human FPPS using IPP and GPP as substrate
T1 sequence (P14324 whole entry): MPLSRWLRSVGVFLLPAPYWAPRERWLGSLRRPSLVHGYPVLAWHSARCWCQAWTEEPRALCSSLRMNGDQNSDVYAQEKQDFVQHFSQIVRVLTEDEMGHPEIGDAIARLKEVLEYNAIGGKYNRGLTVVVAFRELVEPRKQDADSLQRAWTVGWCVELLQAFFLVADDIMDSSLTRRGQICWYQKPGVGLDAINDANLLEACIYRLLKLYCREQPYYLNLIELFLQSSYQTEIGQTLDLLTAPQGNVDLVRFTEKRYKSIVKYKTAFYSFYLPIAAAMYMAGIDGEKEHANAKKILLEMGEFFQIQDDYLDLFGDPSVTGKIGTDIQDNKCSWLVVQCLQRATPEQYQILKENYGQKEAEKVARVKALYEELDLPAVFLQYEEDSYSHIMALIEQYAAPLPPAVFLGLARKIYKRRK
How it was run: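 Expressed HsFPPS at 0.15 μM with 50 μM IPP and 50 μM GPP, 25°C, in 20 mM HEPES pH 7.5, 150 mM NaCl, 500 μM MgCl2. Enzyme preincubated 30 min at room temperature with serially diluted compound. Continuous MESG/PNP phosphate-release read-out, with pyrophosphatase added. At least 3 runs on different days; pooled data fitted by nonlinear regression for IC50.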

[17] = target: T1, Farnesyl pyrophosphate synthase; assay: Inhibition of human FPPS using IPP and GPP
Bacillus subtilis [18] = assay: Antibacterial activity against Bacillus subtilis (Ehrenberg) Cohn ATCC 6051 assessed as growth inhibition in presence of MK7 after 12 hrs; type: functional, organism-based
Bacillus subtilis [19] = assay: Antibacterial activity against Bacillus subtilis (Ehrenberg) Cohn ATCC 6051 assessed as growth inhibition in presence of decaprenyl phosphate after 12 hrs; type: functional, organism-based

## CC(C)CCCC(C)c1cnc(NCC(P(=O)(O)O)P(=O)(O)O)s1 (configuration not stated)
[1]; read-out: logD
  logD: -2.96

## CC(C)CCCC(C)CCCC(C)CCOc1ccc[n+](CC(P(=O)([O-])O)P(=O)(O)O)c1 (configuration not stated)
[1]; read-out: logD
  logD: -3.48

## CCCCCCCCCCOc1ccc[n+](CC(P(=O)([O-])O)P(=O)(O)O)c1 (configuration not stated)
Candida albicans
  EC50: > 50 µg/mL
[2]
  IC50: 0.006 to 0.02 µM

## CC(C)CCCC(C)CCCC(C)CCCC(C)CCOc1ccc[n+](CC(P(=O)([O-])O)P(=O)(O)O)c1 (configuration not stated)
[1]; read-out: logD
  logD: -1.85

## CC(C)CCCC(C)CCNc1ccc[n+](CC(P(=O)([O-])O)P(=O)(O)O)c1 (configuration not stated)
[3]
  GI50 at 24 h: 440 µM

## CC(C)CCCC(C)CCc1cnc(NCC(P(=O)(O)O)P(=O)(O)O)s1 (configuration not stated)
[1]; read-out: logD
  logD: -2.12

## CC(C)=CCC/C(C)=C/CC/C(C)=C/COP(=O)(O)OP(=O)(O)O [FARNESYL DIPHOSPHATE]
[4]
  Kd: 35 µM

## CC(C)CCCC(C)CCOc1ccnc(NC(P(=O)(O)O)P(=O)(O)O)c1 (configuration not stated)
[3]
  GI50 at 24 h: 1300 µM
[1]; read-out: logD
  logD: -1.63

## CCCCCCCCCCCCCc1ccc[n+](CC(P(=O)([O-])O)P(=O)(O)O)c1 (configuration not stated)
[3]
  GI50 at 24 h: 48 µM
[1]; read-out: logD
  logD: -3.65

## O=P([O-])(O)C(C[n+]1ccc(-c2ccc3oc4ccccc4c3c2)cc1)P(=O)(O)O (configuration not stated)
Candida albicans
  EC50: > 50 µg/mL

## CCCCCCCCOc1cccc(C(=O)Nc2ccc(F)cc2C(=O)O)c1
Staphylococcus aureus
  EC50: 3 to 8 µg/mL (≈ 7.74 to 20.6 µM)
Bacillus subtilis [5]
  EC50: 3 to 8 µg/mL (≈ 7.74 to 20.6 µM)
[6]
  EC50: 3 to 8 µg/mL (≈ 7.74 to 20.6 µM)
Bacillus anthracis
  EC50: 3 to 8 µg/mL (≈ 7.74 to 20.6 µM)
Candida albicans
  EC50: > 50 µg/mL

## CC(C)CCCC(C)CCSc1ccc[n+](CC(P(=O)([O-])O)P(=O)(O)O)c1 (configuration not stated)
[3]
  GI50 at 24 h: 510 µM
[1]
  logD: -5.09

## CC(C)CCCC(C)CCOc1ccc[n+](CC(P(=O)([O-])O)P(=O)(O)O)c1 (configuration not stated)
[3]
  GI50 at 24 h: 620 µM
Bacillus subtilis [7]
  IC50: 2.1 µg/mL
Bacillus subtilis [8]
  IC50: 3.5 µg/mL
Bacillus subtilis [9]
  IC50: 8.9 µg/mL
Bacillus subtilis [10]
  IC50: 8.9 µg/mL
Clostridioides difficile [11]
  MIC: 6.8 µg/mL (≈ 16.1 µM)
Clostridioides difficile [12]
  MIC: 6.8 µg/mL (≈ 16.1 µM)
Bacillus subtilis [13]
  EC50: 1 µg/mL (≈ 2.36 µM)
Bacillus subtilis [14]
  EC50: 1.7 µg/mL
[15]
  GI50 at 96 h: 76 µM
[16]
  IC50: 0.23 µM
[17]
  IC50: 0.23 µM
Bacillus subtilis [18]
  Activity: Active
Bacillus subtilis [19]
  Activity: Active

## CC(C)CCCC(C)CCCn1cc[n+](CC(P(=O)([O-])O)P(=O)(O)O)c1 (configuration not stated)
[3]
  GI50 at 24 h: 440 µM
[1]
  logD: -5.65

## CC(C)CCCC(C)CCn1cc[n+](CC(P(=O)([O-])O)P(=O)(O)O)c1 (configuration not stated)
[3]
  GI50 at 24 h: 420 µM
